Data taken from PubChem BioAssay.
A number with no mark means an inactive call.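 The calls were made as follows: active = growth inhibition above 25% in both replicates, a cutoff set 3 SD above the mean; inconclusive = above 25% in only one replicate; inactive = the rest.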

Experiment: OD615 S. cerevisiae growth inhibition, permissive medium, pilot counter-assay, permissive growth control for S. cerevisiae lifespan shortening project (AID 705)
Settings: OD615, 24 h, at 10 µM, hits give high values
How it was run: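 Material: engineered DeaD yeast; compound dosing: one dose 10 µM, DMSO 0.25% final; measure: yeast growth inhibition indicated by reduced 24 h OD615; detection: OD615 turbidity read; incubation: cells pre-grown 4 h, then 24 h compound exposure, 30 °C humidified; medium: permissive synthetic complete medium with raffinose and galactose carbon sources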

| SMILES | growth inhibition [%] |
| --- | --- |
| Cc1oc2cc(O)ccc2c(=O)c1N1C(=O)c2ccccc2C1=O | -5.69 |
| Cc1ccc(C2CC(c3ccc(F)cc3)Nc3nc(N)nn32)cc1 (stereo not given) | -3.28 |
| CCOC(=O)c1c(C)n(C)c2cc(Br)c(C(=O)OC)cc12 | 8.75 |
| COc1ccc(N(CC(=O)NCc2ccco2)S(=O)(=O)c2c(C)nn(C)c2C)cc1 | -11 |
| CC1CCC(NC(=O)CC2Oc3ccccc3NC2=O)CC1 (stereo not given) | 6.36 |
| COc1ccccc1N1CCN(C(=O)c2cc3cc(Br)ccc3oc2=O)CC1 | 2.45 |
| O=C(NC1CCCCCC1)C1CCN(S(=O)(=O)c2cccc3cccnc23)CC1 | 8.96 |
| CCOc1ccc2[nH]c(C)c(CN3CCOCC3)c(=O)c2c1 | 0.82 |
| COc1ccc(OC)c(CCNC(=O)C2CCN(c3nnc(-n4cccc4)s3)CC2)c1 | -7.79 |
| CN1C(=O)C(O)(CC(=O)c2cccnc2)c2ccccc21 (stereo not given) | -7.06 |
| COc1ccc(C2C(C(=O)NCC3CCCO3)c3cc(OC)c(OC)cc3C(=O)N2C)cc1OC (stereo not given) | -13.5 |
| Cc1cc(OCC(=O)Nc2cc(-c3nn4c(C)nnc4s3)ccc2C)ccc1Cl | 2.82 |
| Cc1ccccc1-n1c(Cn2c(=O)sc3ccccc32)nnc1SCC(=O)Nc1nccs1 | -3.9 |
| CN=C1SC(CC(=O)Nc2ccccc2F)C(=O)N1C (stereo not given) | 0.635 |
| CCSc1nnc(NC(=O)CSc2nc3c(c(=O)n2CCOC)SC(C)C3)s1 (stereo not given) | -5.35 |
